# Laboratory results: ChEMBL document CHEMBL2429840, “The lignan (-)-hinokinin displays modulatory effects on human monoamine and GABA transporter activities” (J Nat Prod, 2013)
# Calls of active or inactive are those of the source. The calls are words filed in the database; no cut-off is given here.
# Key:
# [1] = molecular target: T1, Sodium-dependent noradrenaline transporter (Homo sapiens, UniProt P23975); assay: Inhibition of human NET expressed in MDCK cells using [3H]-norepinephrine as substrate after 10 mins by scintillation counting; format: cell-based
# Method in brief: (§1)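 Transfected MDCK cells were washed with PBS-CM and preincubated 10 min at room temperature with compound (0.2–200 or 0.5–500 μM) or vehicle. Uptake of 50 nM radiolabeled substrate then ran for 10 min at room temperature, with RO 41-0960 added for dopamine. Naive MDCK background was subtracted. IC50 came from nonlinear regression of three independent assays run in triplicate.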
# [2] = molecular target: Sodium-dependent serotonin transporter (Homo sapiens, UniProt P31645); assay: Inhibition of human SERT expressed in MDCK cells using [3H]-serotonin as substrate after 10 mins by scintillation counting; format: cell-based; method in brief: as §1
# [3] = molecular target: T2, Sodium-dependent dopamine transporter (Homo sapiens, UniProt Q01959); assay: Inhibition of human DAT expressed in MDCK cells using [3H]-dopamine as substrate after 10 mins by scintillation counting; format: cell-based; method in brief: as §1
# [4] = molecular target: T3, Sodium- and chloride-dependent GABA transporter 1 (Homo sapiens, UniProt P30531); assay: Inhibition of GAT-1 (unknown origin)
# Method in brief: (§2)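 Transporter transiently expressed in COS-7 cells, with compound tested in dose–response (EAATs at 0.5–500 μM) against vehicle. Nonspecific uptake from empty-vector (pcDNA3) COS-7 sister cultures was subtracted. IC50 came from nonlinear regression of at least three independent experiments run in triplicate.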
# Target sequence in this assay (P30531 whole entry, looked up): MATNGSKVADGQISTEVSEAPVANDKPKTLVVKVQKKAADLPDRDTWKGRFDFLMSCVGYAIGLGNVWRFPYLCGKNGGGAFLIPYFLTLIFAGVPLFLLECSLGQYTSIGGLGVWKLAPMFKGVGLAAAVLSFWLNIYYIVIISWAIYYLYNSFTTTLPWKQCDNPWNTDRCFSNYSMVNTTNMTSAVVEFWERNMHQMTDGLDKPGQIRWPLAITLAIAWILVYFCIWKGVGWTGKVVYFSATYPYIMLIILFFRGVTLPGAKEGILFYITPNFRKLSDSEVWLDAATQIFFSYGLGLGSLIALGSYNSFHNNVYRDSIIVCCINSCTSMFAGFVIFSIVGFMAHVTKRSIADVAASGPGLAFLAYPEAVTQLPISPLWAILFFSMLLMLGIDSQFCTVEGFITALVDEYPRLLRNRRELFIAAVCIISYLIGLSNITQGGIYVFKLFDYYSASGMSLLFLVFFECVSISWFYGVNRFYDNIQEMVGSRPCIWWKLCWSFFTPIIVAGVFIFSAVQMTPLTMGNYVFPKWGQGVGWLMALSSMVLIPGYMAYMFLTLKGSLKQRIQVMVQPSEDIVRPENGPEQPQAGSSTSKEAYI
# [5] = molecular target: T1, Sodium-dependent noradrenaline transporter; assay: Inhibition of human NET expressed in MDCK cells using [3H]-norepinephrine as substrate at 200 uM after 10 mins by scintillation counting; format: cell-based
# [6] = molecular target: Excitatory amino acid transporter 1 (Homo sapiens, UniProt P43003); assay: Inhibition of EAAT1 (unknown origin) expressed in african green monkey COS7 cells using [3H]-glutamic acid as substrate after 10 mins by scintillation counting; format: cell-based, COS-7; method in brief: as §2
# [7] = molecular target: T1, Sodium-dependent noradrenaline transporter; assay: Non-competitive inhibition of human NET expressed in COS-7 cells using [3H]-norepinephrine as substrate
# [8] = molecular target: T3, Sodium- and chloride-dependent GABA transporter 1; assay: Inhibition of GAT-1 (unknown origin) expressed in african green monkey COS7 cells using [3H]-GABA as substrate after 10 mins by scintillation counting; format: cell-based, COS-7; method in brief: as §2
# Target sequence in this assay (P30531 whole entry): as the sequence (P30531 whole entry, looked up) above
# [9] = Toxicity in Wistar rat peripheral blood micronucleus
# [10] = molecular target: T2, Sodium-dependent dopamine transporter; assay: Activity at human DAT expressed in MDCK cells assessed as dopamine release at 0.5 to 500 uM after 10 mins using [3H]-dopamine pretreated for 1 hr before compound addition followed by wash out by reversed transport efflux assay; format: cell-based
# Method in brief: (§3)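 Reverse-transport efflux of preloaded substrate: hDAT in MDCK GFP-hDAT cells, hNET and GAT-1 in transiently transfected COS-7 cells. Compound tested at 0.5–500 μM against vehicle (basal) release. Non-radiolabeled substrate served as the positive control for assay integrity.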
# [11] = molecular target: T4, Excitatory amino acid transporter 3 (Homo sapiens, UniProt P43005); assay: Inhibition of EAAT3 (unknown origin) expressed in african green monkey COS7 cells using [3H]-glutamic acid as substrate after 10 mins by scintillation counting; format: cell-based, COS-7; method in brief: as §2
# T4 sequence (P43005 whole entry): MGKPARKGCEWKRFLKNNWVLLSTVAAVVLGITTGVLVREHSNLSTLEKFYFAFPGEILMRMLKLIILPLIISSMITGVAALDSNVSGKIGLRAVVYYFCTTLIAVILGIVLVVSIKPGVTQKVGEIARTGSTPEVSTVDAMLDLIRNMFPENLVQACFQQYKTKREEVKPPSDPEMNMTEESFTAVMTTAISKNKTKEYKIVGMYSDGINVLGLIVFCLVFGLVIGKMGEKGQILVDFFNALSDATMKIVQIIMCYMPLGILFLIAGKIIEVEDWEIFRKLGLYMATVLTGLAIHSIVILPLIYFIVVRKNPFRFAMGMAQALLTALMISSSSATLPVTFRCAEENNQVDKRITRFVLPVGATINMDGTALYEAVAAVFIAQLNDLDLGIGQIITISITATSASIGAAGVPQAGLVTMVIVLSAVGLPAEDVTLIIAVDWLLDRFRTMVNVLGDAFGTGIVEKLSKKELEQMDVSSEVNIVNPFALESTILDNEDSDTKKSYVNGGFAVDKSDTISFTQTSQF
# [12] = molecular target: T3, Sodium- and chloride-dependent GABA transporter 1; assay: Non-competitive inhibition of GAT-1 (unknown origin) expressed in african green monkey COS7 cells using [3H]-GABA as substrate; format: cell-based; conditions: COS-7
# Method in brief: (§4)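 Cells were preincubated with or without 20 μM compound for 10 min at room temperature. Uptake then ran with eight concentrations of unlabeled/radiolabeled substrate mix, in triplicate. Dopamine (99.9%:0.1%, 45 nM–100 μM) was used in hDAT MDCK cells and GABA (99.95%:0.05%) in GAT-1 COS-7 cells. Nonspecific uptake was subtracted, Michaelis–Menten Vmax/KM were fitted, and n≥3 independent assays were analysed by paired t-test.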
# Target sequence in this assay (P30531 whole entry, looked up): as the sequence (P30531 whole entry, looked up) above
# [13] = molecular target: T1, Sodium-dependent noradrenaline transporter; assay: Activity at human NET expressed in african green monkey COS7 cells assessed as norepinephrine release at 0.5 to 500 uM after 10 mins using [3H]-norepinephrine pretreated for 1 hr before compound addition followed by wash out by reversed transport efflux assay; format: cell-based; conditions: COS-7; method in brief: as §3
# [14] = molecular target: T5, Sodium- and chloride-dependent glycine transporter 1 (Homo sapiens, UniProt P48067); assay: Inhibition of GlyT1 (unknown origin) expressed in MDCK cells using [3H]-glycine as substrate after 10 mins by scintillation counting; format: cell-based; method in brief: as §1
# T5 sequence (P48067 whole entry): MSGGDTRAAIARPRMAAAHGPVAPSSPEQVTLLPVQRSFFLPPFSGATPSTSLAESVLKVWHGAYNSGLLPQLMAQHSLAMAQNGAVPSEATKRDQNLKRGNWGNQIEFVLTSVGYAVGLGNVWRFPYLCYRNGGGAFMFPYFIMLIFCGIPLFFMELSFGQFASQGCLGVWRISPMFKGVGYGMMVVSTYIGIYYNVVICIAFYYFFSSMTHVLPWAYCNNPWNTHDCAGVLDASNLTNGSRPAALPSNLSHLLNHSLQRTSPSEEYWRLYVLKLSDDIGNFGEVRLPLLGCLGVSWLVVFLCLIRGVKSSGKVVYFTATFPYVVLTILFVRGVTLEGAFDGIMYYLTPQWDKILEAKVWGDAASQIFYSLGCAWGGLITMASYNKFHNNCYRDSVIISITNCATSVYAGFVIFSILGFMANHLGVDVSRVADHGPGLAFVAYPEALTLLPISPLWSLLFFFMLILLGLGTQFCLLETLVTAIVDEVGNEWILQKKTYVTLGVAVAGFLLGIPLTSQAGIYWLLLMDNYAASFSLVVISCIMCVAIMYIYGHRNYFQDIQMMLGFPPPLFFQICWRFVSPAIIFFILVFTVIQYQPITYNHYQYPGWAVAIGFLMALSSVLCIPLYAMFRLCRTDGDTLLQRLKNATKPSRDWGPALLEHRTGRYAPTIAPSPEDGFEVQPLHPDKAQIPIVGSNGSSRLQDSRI
# [15] = molecular target: T6, Sodium- and chloride-dependent GABA transporter 3 (Homo sapiens, UniProt P48066); assay: Inhibition of GAT-3 (unknown origin) expressed in african green monkey COS7 cells using [3H]-GABA as substrate after 10 mins by scintillation counting; format: cell-based, COS-7; method in brief: as §2
# T6 sequence (P48066 whole entry): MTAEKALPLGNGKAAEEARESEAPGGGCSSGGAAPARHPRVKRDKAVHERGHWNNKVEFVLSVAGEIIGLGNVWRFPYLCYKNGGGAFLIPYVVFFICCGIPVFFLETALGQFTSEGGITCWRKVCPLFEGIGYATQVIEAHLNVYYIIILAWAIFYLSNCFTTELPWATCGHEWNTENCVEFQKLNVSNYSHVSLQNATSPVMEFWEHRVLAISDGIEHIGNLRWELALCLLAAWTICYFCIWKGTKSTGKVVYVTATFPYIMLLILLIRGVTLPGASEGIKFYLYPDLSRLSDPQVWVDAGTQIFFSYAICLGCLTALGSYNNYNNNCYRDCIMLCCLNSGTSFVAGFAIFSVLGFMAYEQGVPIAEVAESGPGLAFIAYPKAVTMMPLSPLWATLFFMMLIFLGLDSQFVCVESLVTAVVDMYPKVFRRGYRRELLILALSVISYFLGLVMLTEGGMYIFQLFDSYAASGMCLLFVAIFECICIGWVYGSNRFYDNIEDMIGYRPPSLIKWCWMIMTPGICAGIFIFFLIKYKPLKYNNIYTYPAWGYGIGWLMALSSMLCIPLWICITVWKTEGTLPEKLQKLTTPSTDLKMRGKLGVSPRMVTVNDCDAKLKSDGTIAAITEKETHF
# [16] = molecular target: Excitatory amino acid transporter 2 (Homo sapiens, UniProt P43004); assay: Inhibition of EAAT2 (unknown origin) expressed in african green monkey COS7 cells using [3H]-glutamic acid as substrate after 10 mins by scintillation counting; format: cell-based, COS-7; method in brief: as §2
# [17] = molecular target: T3, Sodium- and chloride-dependent GABA transporter 1; assay: Activity at GAT1 (unknown origin) expressed in african green monkey COS7 cells assessed as GABA release at 0.5 to 500 uM after 10 mins using [3H]-GABA pretreated for 1 hr before compound addition followed by wash out by reversed transport efflux assay; format: cell-based; conditions: COS-7; method in brief: as §3
# Target sequence in this assay (P30531 whole entry, looked up): as the sequence (P30531 whole entry, looked up) above
# [18] = molecular target: T3, Sodium- and chloride-dependent GABA transporter 1; assay: Allosteric modulation of GAT-1 (unknown origin) expressed in african green monkey COS7 cells using [3H]-GABA as substrate at 20 uM; format: cell-based; conditions: COS-7; method in brief: as §4
# Target sequence in this assay (P30531 whole entry, looked up): as the sequence (P30531 whole entry, looked up) above
# [19] = molecular target: T2, Sodium-dependent dopamine transporter; assay: Non-competitive inhibition of human DAT expressed in MDCK cells using [3H]-dopamine as substrate; format: cell-based; method in brief: as §4
# Sodium-dependent serotonin transporter, sequence (P31645 whole entry): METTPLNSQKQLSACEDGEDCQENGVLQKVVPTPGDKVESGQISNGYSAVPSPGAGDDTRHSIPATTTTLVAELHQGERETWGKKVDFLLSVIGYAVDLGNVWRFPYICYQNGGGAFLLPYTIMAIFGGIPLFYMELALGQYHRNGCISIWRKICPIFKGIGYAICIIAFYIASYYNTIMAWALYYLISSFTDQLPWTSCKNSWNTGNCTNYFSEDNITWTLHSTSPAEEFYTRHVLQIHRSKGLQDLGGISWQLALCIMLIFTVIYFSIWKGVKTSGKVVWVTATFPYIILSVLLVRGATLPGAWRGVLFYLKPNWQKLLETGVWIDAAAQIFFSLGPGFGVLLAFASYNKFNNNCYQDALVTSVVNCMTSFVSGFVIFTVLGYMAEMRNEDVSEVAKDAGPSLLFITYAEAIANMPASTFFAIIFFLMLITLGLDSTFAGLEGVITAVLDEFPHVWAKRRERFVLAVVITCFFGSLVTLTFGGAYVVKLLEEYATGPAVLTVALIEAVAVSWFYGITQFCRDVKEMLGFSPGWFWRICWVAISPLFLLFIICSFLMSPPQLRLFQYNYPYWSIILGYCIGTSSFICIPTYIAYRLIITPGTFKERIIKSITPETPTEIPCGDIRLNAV
# T1 sequence (P23975 whole entry): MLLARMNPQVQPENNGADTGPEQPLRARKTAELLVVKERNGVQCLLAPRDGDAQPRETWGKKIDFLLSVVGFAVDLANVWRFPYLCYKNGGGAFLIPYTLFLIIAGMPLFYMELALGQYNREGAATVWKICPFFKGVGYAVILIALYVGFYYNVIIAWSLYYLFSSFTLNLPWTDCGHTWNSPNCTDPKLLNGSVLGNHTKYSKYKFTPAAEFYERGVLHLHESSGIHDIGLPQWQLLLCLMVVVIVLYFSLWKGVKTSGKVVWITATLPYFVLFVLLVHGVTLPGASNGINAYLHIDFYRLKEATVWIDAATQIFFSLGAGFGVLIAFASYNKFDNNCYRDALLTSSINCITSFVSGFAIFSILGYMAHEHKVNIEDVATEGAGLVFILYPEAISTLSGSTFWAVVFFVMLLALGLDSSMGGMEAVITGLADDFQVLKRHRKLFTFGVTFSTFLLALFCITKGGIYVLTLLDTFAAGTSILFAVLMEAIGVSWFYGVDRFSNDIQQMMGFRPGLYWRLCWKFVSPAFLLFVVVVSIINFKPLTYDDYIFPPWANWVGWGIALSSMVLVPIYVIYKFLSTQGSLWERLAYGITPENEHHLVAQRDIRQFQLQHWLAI
# T2 sequence (Q01959 whole entry): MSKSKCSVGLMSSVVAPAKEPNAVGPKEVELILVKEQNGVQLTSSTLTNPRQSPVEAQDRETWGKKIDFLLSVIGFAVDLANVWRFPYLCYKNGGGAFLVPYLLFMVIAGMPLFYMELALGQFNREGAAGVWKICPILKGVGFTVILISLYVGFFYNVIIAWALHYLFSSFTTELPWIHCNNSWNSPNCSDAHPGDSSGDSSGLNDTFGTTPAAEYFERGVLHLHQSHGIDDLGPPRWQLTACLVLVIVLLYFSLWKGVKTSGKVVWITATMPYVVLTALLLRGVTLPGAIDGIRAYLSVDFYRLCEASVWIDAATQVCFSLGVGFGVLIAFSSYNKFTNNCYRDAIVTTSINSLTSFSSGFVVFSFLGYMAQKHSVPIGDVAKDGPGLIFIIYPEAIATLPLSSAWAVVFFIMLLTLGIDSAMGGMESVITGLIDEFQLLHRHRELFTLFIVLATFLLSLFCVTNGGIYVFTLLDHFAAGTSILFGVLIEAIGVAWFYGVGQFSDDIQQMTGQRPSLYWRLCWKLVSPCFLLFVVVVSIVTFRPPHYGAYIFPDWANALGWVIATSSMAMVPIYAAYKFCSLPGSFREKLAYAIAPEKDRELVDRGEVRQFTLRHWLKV
# Excitatory amino acid transporter 2, sequence (P43004 whole entry): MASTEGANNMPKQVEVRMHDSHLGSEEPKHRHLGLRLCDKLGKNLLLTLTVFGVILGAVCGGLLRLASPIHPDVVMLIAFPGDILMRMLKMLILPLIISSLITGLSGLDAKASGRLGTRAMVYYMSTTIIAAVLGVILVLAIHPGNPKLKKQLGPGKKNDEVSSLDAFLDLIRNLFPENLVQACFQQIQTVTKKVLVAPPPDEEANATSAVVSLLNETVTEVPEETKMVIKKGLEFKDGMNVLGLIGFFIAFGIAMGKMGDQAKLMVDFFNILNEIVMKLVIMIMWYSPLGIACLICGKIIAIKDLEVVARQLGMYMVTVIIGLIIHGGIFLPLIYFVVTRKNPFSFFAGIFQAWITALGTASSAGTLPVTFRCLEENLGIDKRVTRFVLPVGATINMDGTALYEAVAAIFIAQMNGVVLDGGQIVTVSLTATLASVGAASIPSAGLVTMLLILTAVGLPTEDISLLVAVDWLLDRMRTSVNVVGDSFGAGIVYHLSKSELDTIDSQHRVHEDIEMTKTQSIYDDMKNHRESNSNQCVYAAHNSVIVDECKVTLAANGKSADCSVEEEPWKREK
# Excitatory amino acid transporter 1, sequence (P43003 whole entry): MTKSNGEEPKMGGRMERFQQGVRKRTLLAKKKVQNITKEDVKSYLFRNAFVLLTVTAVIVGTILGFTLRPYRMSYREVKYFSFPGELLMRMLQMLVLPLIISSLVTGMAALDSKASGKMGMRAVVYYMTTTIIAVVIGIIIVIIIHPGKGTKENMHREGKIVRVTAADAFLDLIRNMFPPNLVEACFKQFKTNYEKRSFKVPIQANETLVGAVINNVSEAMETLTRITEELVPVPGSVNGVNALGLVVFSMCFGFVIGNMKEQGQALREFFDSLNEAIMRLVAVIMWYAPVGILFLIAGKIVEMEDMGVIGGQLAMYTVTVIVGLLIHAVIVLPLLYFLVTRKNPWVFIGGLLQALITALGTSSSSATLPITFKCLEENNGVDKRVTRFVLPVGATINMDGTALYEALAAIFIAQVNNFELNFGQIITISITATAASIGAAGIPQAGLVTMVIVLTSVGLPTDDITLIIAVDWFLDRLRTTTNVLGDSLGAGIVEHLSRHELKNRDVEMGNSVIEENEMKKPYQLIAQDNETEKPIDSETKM
structure (smiles),measurement,setting,value
O[C@H]1OC[C@H](Cc2ccc3c(c2)OCO3)[C@H]1Cc1ccc2c(c1)OCO2,IC50,[1],> 200 µM
same,IC50,[2],> 200 µM
same,IC50,[3],12 µM
same,inhibition,[3],Dose-dependent effect
O=C(O)C1=CCCN(CCOC(c2ccc(C(F)(F)F)cc2)c2ccc(C(F)(F)F)cc2)C1,IC50,[4],0.26 µM
O=C(O)C1=CCCN(CCON=C(c2ccccc2)c2ccccc2)C1,IC50,[4],0.04 µM
COC1OC[C@@H](Cc2ccc3c(c2)OCO3)[C@@H]1Cc1ccc2c(c1)OCO2 (stereo partly drawn) [(-)-O-METHYLCUBEBIN],IC50,[2],90.3 µM
same,inhibition,[5],inactive
same,IC50,[3],78.6 µM
O=C1OC[C@H](Cc2ccc3c(c2)OCO3)[C@H]1Cc1ccc2c(c1)OCO2 [HINOKININ],IC50,[6],> 500 µM
same,inhibition,[7],Active
same,IC50,[8],20.6 µM
same,Activity,[9],Non-toxic
same,Activity,[10],inactive
same,IC50,[11],> 500 µM
same,inhibition,[12],Active
same,Activity,[13],inactive
same,IC50,[14],> 500 µM
same,IC50,[1],8.76 µM
same,IC50,[15],> 500 µM
same,IC50,[2],175 µM
same,IC50,[16],> 100 µM
same,Activity,[17],inactive
same,IC50,[3],8.35 µM
same,inhibition,[3],Dose-dependent effect
same,Activity,[18],Active
same,inhibition,[19],Active
